Only some compounds are listed: those with a hit (about 12% of all), similar ones and a draw of the others.
Lmaj promast – reduces viability of Leishmania major promastigotes. inhibition, % at 10 µM. resazurin fluorescence viability. 200,000 compounds, 9% hits; in the data active = inhibition above about 50%;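 also: promastigotes grown with compound for 44 hours at 28 °C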
ABCG2 inh – inhibitors of human ABCG2 transporter, ABCB1 counter-screen; IgMXP3 cells, JC-1 efflux, flow cytometry; 190,000 compounds, 0.1% hits; AID 1325; Q9UNQ0; inhibition, % at 6.6 µM;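 active = inhibition above 80%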;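 also: 0% = DMSO and 100% = nicardipine control wells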
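Test system: ABCG2 IgMXP3 and barcoded ABCB1 CCRF-Adr cell mix; Schedule: cells with compound and JC-1, 10 min at 25 °C, rotating, no wash; Technique: flow cytometry of retained JC-1 fluorescence; Measure: % inhibition of efflux relative to nicardipine and DMSO; Controls: nicardipine high and DMSO low controls.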
RAM network inh – yeast RAM network inhibition | S. cerevisiae dse1pr::URA3 reporter, 5-FOA growth OD615, 2 d; analog-sensitive cbk1-as2 kinase mutant strain | inhibition, % at 50 µM | 190,000 compounds, 1.8% hits | AID 868;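 active = inhibition above a set limit, 3 SD over mean compound inhibition, cut at about 8.4% in these data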;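 also: 0% = DMSO-only wells with no growth and 100% = 10 µM 1-NA-PP1 full growth; inhibition rescues growth on 5-FOA so higher OD means more RAM inhibition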
ABCB1 block – blocks JC-1 efflux by human ABCB1 transporter | CCRF-Adr cells, flow cytometry | inhibition, % at 6.6 µM | 190,000 compounds, 0.067% hits | AID 1326; in the data active = inhibition above about 40%;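 also: 0% = vehicle and 100% = reference inhibitor; higher value means more JC-1 retained so stronger ABCB1 efflux block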
WT yeast gro inh – growth inhibition of WT yeast, mitochondrial fusion screen. inhibition, % at 10 µM. 190,000 compounds, 2.1% hits. mitochondrial fusion phenotypic screen, WT strain; in the data active = inhibition above about 58%; tested in S. cerevisiae
Active calls of the source: *; · = not tested or not shown.

SMILES	Lmaj promast	ABCG2 inh	RAM network inh	ABCB1 block	WT yeast gro inh
CC(C)CN(C(=O)c1nn(C)c(=O)c2ccccc12)c1nc2ccccc2s1	51.5*	11.3	1.6	5.0	67.1*
CCCCCCCCNc1ncnc2ccccc12	76.7*	0.9	0.0	0.4	69.0
COc1ccc(C(CCc2ccc(C)o2)NC(=O)Nc2ccc(OC)cc2OC)cc1 (stereo not given)	24.8	1.3	10.1*	0.2	21.0
O=[N+]([O-])c1nn(-c2ccc3c(c2)OCCO3)n(O)c1=NCc1ccccc1Cl	81.7*	3.9	4.8	0.6	13.0
Cc1ccc(/C=N/NC(=O)C(C)Oc2ccccc2[N+](=O)[O-])s1 (stereo not given)	-4.1	7.5	1.7	1.0	-0.7
CCc1ccc(C(C(=O)NC2CCCCC2)N(C(=O)CNC(=O)c2ccco2)c2cccnc2)cc1 (stereo not given)	-1.6	·	·	·	·
C/C(=N\NC(=O)c1cc(-c2ccncc2)nc2ccccc12)c1ccc(OC(F)F)cc1	89.0*	0.8	2.1	0.1	3.9
C=CCNc1nc(N2CCCC2)nc2ccccc12	99.7*	1.5	-0.1	0.5	5.0
COc1cc(C(=O)NC2=C(C#N)CCC2)cc(OC)c1OC	1.3	8.0	1.2	0.2	7.2
O=C(Nc1cccc(-c2cnc3ccccc3n2)c1)c1cccc(NC(=O)c2ccco2)c1	69.0*	0.2	2.5	0.4	21.0
CCOc1ccc(S(=O)(=O)Nc2cc(S(=O)(=O)N(CC)CC)ccc2N2CCCC2)cc1	94.8*	13.7	2.4	6.8	11.3
Cc1cccc(/C=C/c2nc3ccccc3c(=O)[nH]2)c1	3.3	2.3	1.7	0.3	-3.7
C=CCNCC#CCOc1ccc(OC)cc1	98.9*	-0.1	2.2	0.2	3.5
CCC(C)(C)n1nnnc1C(c1ccc2ncccc2c1)N1CCN2CCCC2C1 (stereo not given)	69.7*	2.5	-0.7	0.7	0.1
COCCNC(=O)COc1ccc(Br)cc1Cl	0.8	12.8	1.5	-0.9	-11.0
C=CCNCCCOc1ccc(C(C)(C)c2ccccc2)cc1	99.7*	7.8	-0.3	0.4	50.6
O=C(NNc1ccccc1)C(=O)N1CCCCC1	66.7*	0.7	-0.4	0.5	50.6
Cc1cc(C)c(S(=O)(=O)c2ccccc2C)c(SCC(C)C)n1	92.0*	5.6	7.9	0.8	49.2
C=CCNCCOc1ccc(C)cc1[N+](=O)[O-]	-5.5	-0.1	2.5	0.1	-18.1
CCN(Cc1ccccc1)C(=O)COC(=O)Cn1cnc2ccccc21	-2.1	11.9	2.0	1.4	12.9
Oc1cc(-c2ccccc2)c2ccccc2c1	16.8	1.2	-1.2	0.1	47.2
Cc1cc(NC(=O)CCN2C(=O)C3C4CCC(C4)C3C2=O)c(C)cc1Br (stereo not given)	4.4	-0.1	3.2	-0.3	14.3
COc1ccc2[nH]c3c(N4CCC(O)(c5cccc(C(F)(F)F)c5)CC4)ncnc3c2c1	100.4*	2.1	1.2	-0.2	29.9
O=C(C1CCCN(CCCc2ccccc2)C1)N1CCCCC1 (stereo not given)	-7.9	-2.6	1.5	0.0	0.5
O=C(NCCN1CCOCC1)c1cc2cc([N+](=O)[O-])ccc2s1	66.4*	21.6	0.5	1.6	10.5
SMILES	Lmaj promast	ABCG2 inh	RAM network inh	ABCB1 block	WT yeast gro inh
O=C(C1=C[C@H](C2CC2)C[C@H](OCc2ccc(CO)cc2)O1)N1CCN(Cc2ccc3c(c2)OCO3)CC1	30.9	4.3	-0.1	2.4	-5.0
FC(F)(F)c1cc(Oc2ccc(Cl)cc2)nc(-c2ccccn2)n1	-0.1	22.2	1.7	0.6	4.0
Cc1cc(S(=O)(=O)Nc2cc(C)c(O)c(C)c2)c(C)s1	100.4*	0.1	0.8	0.0	17.4
COc1ccccc1C/C(N)=N/OC(=O)/C=C/c1ccccc1	22.8	4.5	0.9	0.6	12.1
N=c1c(C(=O)NCc2ccc(F)cc2)cc2c(=O)n3ccccc3nc2n1Cc1cccnc1	70.9*	2.6	1.4	0.2	11.0
CN1OC(c2ccccc2)=C(CO)C1c1ccccc1 (stereo not given)	-7.7	-1.5	0.9	-0.3	-18.6
